Active and inactive are the calls of the source. The calls are words filed in the database; no cut-off is given here.
Legend:
[1] = Stability in human liver microsomes assessed as parent compound remaining at 1 uM measured after 30 mins by LC-MS/MS analysis; type: ADME, Microsome; conditions: read-out: Stability
In short: (§1)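 Liver microsome stability run by a contract lab using standard protocols. Parent compound remaining measured after 30 min incubation.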

[2] = Stability in dog liver microsomes assessed as parent compound remaining at 1 uM measured after 30 mins by LC-MS/MS analysis; type: ADME, Canis lupus familiaris, Microsome; conditions: read-out: Stability; in short: as §1
[3] = Stability in rat liver microsomes assessed as parent compound remaining at 1 uM measured after 30 mins by LC-MS/MS analysis; type: ADME, Microsome; conditions: read-out: Stability; in short: as §1
[4] = Protein binding in human plasma; type: ADME, cell-free; conditions: read-out: PPB
[5] = Protein binding in dog plasma; type: ADME, cell-free, Canis lupus familiaris; conditions: read-out: PPB
[6] = Protein binding in mouse plasma; type: ADME, cell-free; conditions: read-out: PPB
[7] = (§2) Inhibition of recombinant human His6-tagged PDE4D7 UCR1 S129D mutant expressed in baculovirus infected Sf9 insect cells using cAMP as substrate preincubated for 5 to 10 mins followed by substrate addition and measured for 10 mins in presence of BSA by yeast myokinase/pyruvate kinase/lactate dehydrogenase-coupled fluorescence assay
Cytochrome P450 2C19 = Cytochrome P450 2C19 (Homo sapiens, UniProt P33261); assay: Inhibition of […] (unknown origin) by fluorescence-based assay; type: ADME
Cytochrome P450 2C19, sequence (P33261 whole entry): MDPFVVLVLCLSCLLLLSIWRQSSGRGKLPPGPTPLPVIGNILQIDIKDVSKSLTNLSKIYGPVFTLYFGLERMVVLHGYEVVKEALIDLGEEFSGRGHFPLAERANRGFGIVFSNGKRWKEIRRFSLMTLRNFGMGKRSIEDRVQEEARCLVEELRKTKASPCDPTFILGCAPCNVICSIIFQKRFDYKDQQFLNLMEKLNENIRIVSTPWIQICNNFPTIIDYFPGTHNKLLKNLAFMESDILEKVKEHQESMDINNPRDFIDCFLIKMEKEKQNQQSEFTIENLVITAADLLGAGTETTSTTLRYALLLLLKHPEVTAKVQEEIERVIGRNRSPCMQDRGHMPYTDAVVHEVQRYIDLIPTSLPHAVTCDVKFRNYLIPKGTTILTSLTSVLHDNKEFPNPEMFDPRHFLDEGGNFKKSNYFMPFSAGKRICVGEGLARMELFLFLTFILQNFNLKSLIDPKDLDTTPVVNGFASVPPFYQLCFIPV
In short: (§3)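 CYP inhibition run with a fluorescent substrate by a contract laboratory under standard protocols; IC50 reported.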

Cytochrome P450 2D6 = Cytochrome P450 2D6 (Homo sapiens, UniProt P10635); assay: Inhibition of CYP2D6 (unknown origin) by fluorescence-based assay; type: ADME; in short: as §3
Cytochrome P450 2D6, sequence (P10635 whole entry): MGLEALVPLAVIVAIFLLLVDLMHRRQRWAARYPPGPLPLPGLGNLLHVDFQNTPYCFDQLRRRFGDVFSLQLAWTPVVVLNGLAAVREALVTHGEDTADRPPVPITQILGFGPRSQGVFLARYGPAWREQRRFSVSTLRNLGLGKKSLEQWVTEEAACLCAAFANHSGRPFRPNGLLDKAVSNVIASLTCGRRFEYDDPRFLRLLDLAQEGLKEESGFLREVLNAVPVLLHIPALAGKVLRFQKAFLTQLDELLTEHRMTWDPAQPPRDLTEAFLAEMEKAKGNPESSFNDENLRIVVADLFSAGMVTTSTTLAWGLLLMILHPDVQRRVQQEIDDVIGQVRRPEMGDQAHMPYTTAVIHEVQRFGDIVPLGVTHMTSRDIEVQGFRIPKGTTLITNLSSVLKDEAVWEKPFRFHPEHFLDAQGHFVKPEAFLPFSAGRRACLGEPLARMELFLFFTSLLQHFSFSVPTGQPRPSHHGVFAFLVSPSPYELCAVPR

[8] = as §2, with “mins” for “mins in presence of BSA”, “assay relative to control” for “assay”
[9] = as §2, with “PDE4D3” for “PDE4D7”, “S54D” for “S129D”, “mins” for “mins in presence of BSA”, “assay relative to control” for “assay”
[10] = biological target: 3',5'-cyclic-AMP phosphodiesterase 4D (Homo sapiens, UniProt Q08499); assay: as §2, with “PDE4D2” for “PDE4D7 UCR1 S129D mutant”, “mins” for “mins in presence of BSA”, “assay relative to control” for “assay”; conditions: sf9, 10 min
[11] = Half life in C57Bl6 mouse; type: ADME; conditions: in vivo
[12] = Cmax in ICR mouse at 0.3 mg/kg, po; type: ADME, organism-based; design: dose 0.3 mg/kg, route oral; conditions: in vivo
[13] = Toxicity in rat assessed as effect on CNS up to 60 mg/kg, po; type: organism-based; conditions: in vivo
[14] = Toxicity in rat assessed as pulmonary effect up to 60 mg/kg, po; type: organism-based; conditions: in vivo
[15] = Toxicity in rat assessed as inappetence at 100 mg/kg, po; type: organism-based; conditions: in vivo
[16] = Vascular toxicity in rat measured for 28 days; conditions: in vivo, 672 h
Cynomolgus monkey = assay: Induction of emesis in cynomolgus monkey up to 50 mg/kg, po; type: organism-based, Macaca fascicularis; conditions: in vivo
[17] = biological target: Dual specificity calcium/calmodulin-dependent 3',5'-cyclic nucleotide phosphodiesterase 1A (Homo sapiens, UniProt P54750); assay: Inhibition of recombinant human full length N-terminal GST-tagged PDE1A5 expressed in baculovirus infected Sf9 insect cells using FAM-cAMP as substrate measured after 1 hr by fluorescence assay; conditions: sf9, 1 h
Dual specificity calcium/calmodulin-dependent 3',5'-cyclic nucleotide phosphodiesterase 1A, sequence (P54750 whole entry): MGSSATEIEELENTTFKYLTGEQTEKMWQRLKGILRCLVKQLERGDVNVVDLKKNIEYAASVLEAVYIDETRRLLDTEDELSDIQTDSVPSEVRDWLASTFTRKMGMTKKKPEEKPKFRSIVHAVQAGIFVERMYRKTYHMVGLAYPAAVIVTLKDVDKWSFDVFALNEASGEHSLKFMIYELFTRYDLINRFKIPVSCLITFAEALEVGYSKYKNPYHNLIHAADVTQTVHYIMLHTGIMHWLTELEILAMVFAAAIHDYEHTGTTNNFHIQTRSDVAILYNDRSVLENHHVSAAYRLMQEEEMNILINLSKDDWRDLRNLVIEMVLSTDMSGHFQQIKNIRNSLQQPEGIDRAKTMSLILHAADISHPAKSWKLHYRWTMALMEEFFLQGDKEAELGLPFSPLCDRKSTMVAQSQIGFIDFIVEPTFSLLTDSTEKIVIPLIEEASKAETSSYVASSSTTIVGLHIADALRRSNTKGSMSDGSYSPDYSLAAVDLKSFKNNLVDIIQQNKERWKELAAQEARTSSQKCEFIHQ

[18] = biological target: Dual specificity calcium/calmodulin-dependent 3',5'-cyclic nucleotide phosphodiesterase 1B (Homo sapiens, UniProt Q01064); assay: Inhibition of recombinant human full length N-terminal GST-tagged PDE1B expressed in baculovirus infected Sf9 insect cells using FAM-cAMP as substrate measured after 1 hr by fluorescence assay; conditions: sf9, 1 h
Dual specificity calcium/calmodulin-dependent 3',5'-cyclic nucleotide phosphodiesterase 1B, sequence (Q01064 whole entry, the tested form may be a part): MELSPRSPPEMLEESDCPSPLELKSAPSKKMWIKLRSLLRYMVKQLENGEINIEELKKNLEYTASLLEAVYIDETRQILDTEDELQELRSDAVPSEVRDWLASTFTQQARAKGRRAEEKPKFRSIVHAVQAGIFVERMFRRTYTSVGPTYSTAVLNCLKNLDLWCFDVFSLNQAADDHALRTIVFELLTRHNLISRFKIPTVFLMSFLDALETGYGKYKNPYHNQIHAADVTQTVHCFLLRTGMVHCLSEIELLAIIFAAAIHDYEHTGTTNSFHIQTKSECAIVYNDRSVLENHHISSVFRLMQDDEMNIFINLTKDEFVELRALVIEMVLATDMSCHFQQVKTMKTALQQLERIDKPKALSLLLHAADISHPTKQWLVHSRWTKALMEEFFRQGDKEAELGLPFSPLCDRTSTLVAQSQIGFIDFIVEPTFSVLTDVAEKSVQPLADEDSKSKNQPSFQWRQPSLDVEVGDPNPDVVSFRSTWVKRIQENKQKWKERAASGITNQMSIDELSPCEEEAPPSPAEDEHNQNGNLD

[19] = biological target: Dual specificity calcium/calmodulin-dependent 3',5'-cyclic nucleotide phosphodiesterase 1C (Homo sapiens, UniProt Q14123); assay: Inhibition of recombinant human N-terminal GST-tagged PDE1C (2 to 634 residues) expressed in baculovirus infected Sf9 insect cells using FAM-cAMP as substrate measured after 1 hr by fluorescence assay; conditions: sf9, 1 h
[20] = biological target: cGMP-dependent 3',5'-cyclic phosphodiesterase (Homo sapiens, UniProt O00408); assay: Inhibition of recombinant human full length N-terminal thrombin cleavage site-fused/GST-tagged PDE2A expressed in baculovirus infected Sf9 insect cells using FAM-cAMP as substrate measured after 60 mins by fluorescence assay; conditions: sf9, 1 h
cGMP-dependent 3',5'-cyclic phosphodiesterase, sequence (O00408 whole entry, the tested form may be a part): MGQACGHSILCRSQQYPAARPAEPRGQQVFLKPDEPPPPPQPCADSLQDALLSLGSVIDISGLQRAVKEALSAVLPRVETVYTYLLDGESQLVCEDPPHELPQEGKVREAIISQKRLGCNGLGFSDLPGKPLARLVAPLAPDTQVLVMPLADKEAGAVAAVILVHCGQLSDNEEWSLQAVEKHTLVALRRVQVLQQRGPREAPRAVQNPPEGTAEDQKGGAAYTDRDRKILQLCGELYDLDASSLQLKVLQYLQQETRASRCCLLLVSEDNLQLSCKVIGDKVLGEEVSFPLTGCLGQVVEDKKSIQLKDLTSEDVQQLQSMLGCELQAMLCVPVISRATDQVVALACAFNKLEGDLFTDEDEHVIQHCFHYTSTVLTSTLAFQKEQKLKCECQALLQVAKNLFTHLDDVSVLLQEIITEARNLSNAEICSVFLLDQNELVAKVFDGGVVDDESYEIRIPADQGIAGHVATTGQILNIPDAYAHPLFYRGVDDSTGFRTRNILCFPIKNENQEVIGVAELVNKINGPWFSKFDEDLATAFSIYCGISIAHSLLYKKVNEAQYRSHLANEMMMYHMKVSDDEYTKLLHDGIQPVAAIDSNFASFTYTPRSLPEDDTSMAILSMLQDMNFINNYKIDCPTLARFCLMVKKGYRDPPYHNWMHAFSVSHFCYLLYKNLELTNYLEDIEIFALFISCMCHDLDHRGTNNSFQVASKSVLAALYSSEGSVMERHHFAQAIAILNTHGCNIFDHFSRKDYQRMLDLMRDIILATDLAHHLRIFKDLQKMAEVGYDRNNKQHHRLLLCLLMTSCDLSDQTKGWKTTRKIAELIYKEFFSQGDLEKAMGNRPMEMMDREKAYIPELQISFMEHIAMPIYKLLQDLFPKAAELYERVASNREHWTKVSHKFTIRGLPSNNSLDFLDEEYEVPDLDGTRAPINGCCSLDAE

[21] = biological target: cGMP-inhibited 3',5'-cyclic phosphodiesterase 3A (Homo sapiens, UniProt Q14432); assay: Inhibition of recombinant human N-terminal His/GST-tagged PDE3A (669 to 1141 residues) expressed in baculovirus infected Sf9 insect cells using cAMP as substrate
[22] = biological target: 3',5'-cyclic-AMP phosphodiesterase 4A (Homo sapiens, UniProt P27815); assay: Inhibition of recombinant N-terminal GST-tagged human PDE4A10 (2 to 825 residues) expressed in baculovirus infected Sf9 cells using FAM-cAMP as substrate incubated for 60 mins by fluorescence assay; conditions: sf9, 1 h
[23] = Inhibition of recombinant human N-terminal GST-tagged PDE4D7 (2 to 748 residues) expressed in baculovirus infected Sf9 cells using FAM-cAMP as substrate incubated for 60 mins by fluorescence assay; conditions: sf9, 1 h
[24] = biological target: 3',5'-cyclic-AMP phosphodiesterase 7B (Homo sapiens, UniProt Q9NP56); assay: Inhibition of recombinant human N-terminal GST-tagged/C-terminal His-tagged PDE7B (109 to end residues) expressed in baculovirus infected Sf9 cells using FAM-cAMP as substrate incubated for 60 mins by fluorescence assay; conditions: sf9, 1 h
3',5'-cyclic-AMP phosphodiesterase 7B, sequence (Q9NP56 whole entry): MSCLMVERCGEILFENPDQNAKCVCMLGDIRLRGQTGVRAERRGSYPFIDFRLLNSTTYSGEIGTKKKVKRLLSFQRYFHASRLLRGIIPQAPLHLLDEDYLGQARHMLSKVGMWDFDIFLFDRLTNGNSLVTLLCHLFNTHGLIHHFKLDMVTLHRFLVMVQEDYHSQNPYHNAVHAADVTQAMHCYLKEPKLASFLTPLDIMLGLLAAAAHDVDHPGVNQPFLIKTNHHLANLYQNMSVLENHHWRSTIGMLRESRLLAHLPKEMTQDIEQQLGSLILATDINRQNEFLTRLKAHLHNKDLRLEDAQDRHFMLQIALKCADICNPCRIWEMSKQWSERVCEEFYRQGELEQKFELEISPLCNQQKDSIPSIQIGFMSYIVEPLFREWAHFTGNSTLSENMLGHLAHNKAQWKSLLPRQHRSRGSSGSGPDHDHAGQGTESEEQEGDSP

[25] = biological target: High affinity cAMP-specific and IBMX-insensitive 3',5'-cyclic phosphodiesterase 8A (Homo sapiens, UniProt O60658); assay: Inhibition of recombinant human full length N-terminal GST-tagged PDE8A1 expressed in baculovirus infected Sf9 cells using FAM-cAMP as substrate incubated for 60 mins by fluorescence assay; conditions: sf9, 1 h
[26] = biological target: High affinity cGMP-specific 3',5'-cyclic phosphodiesterase 9A (Homo sapiens, UniProt O76083); assay: Inhibition of recombinant human full length N-terminal GST-tagged PDE9A2 expressed in baculovirus infected Sf9 cells using FAM-cGMP as substrate incubated for 60 mins by fluorescence assay; conditions: sf9, 1 h
High affinity cGMP-specific 3',5'-cyclic phosphodiesterase 9A, sequence (O76083 whole entry): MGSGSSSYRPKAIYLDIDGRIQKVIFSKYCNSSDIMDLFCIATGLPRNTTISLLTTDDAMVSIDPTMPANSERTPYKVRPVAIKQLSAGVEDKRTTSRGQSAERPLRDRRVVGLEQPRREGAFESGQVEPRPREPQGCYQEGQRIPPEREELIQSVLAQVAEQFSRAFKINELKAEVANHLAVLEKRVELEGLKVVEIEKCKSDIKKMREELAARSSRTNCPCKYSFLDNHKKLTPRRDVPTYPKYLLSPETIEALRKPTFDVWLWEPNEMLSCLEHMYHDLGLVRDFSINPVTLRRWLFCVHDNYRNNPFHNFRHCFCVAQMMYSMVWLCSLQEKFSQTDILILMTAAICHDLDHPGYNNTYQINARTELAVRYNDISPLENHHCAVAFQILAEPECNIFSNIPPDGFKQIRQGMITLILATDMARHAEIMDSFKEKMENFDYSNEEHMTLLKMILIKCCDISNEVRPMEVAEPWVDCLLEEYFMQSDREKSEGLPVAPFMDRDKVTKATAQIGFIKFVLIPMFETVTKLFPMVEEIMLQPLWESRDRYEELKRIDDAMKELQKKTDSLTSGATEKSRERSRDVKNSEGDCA

[27] = biological target: Dual 3',5'-cyclic-AMP and -GMP phosphodiesterase 11A (Homo sapiens, UniProt Q9HCR9); assay: Inhibition of recombinant human full length N-terminal GST-tagged PDE11A expressed in baculovirus infected Sf9 cells using FAM-cAMP as substrate incubated for 60 mins by fluorescence assay; conditions: sf9, 1 h
Dual 3',5'-cyclic-AMP and -GMP phosphodiesterase 11A, sequence (Q9HCR9 whole entry): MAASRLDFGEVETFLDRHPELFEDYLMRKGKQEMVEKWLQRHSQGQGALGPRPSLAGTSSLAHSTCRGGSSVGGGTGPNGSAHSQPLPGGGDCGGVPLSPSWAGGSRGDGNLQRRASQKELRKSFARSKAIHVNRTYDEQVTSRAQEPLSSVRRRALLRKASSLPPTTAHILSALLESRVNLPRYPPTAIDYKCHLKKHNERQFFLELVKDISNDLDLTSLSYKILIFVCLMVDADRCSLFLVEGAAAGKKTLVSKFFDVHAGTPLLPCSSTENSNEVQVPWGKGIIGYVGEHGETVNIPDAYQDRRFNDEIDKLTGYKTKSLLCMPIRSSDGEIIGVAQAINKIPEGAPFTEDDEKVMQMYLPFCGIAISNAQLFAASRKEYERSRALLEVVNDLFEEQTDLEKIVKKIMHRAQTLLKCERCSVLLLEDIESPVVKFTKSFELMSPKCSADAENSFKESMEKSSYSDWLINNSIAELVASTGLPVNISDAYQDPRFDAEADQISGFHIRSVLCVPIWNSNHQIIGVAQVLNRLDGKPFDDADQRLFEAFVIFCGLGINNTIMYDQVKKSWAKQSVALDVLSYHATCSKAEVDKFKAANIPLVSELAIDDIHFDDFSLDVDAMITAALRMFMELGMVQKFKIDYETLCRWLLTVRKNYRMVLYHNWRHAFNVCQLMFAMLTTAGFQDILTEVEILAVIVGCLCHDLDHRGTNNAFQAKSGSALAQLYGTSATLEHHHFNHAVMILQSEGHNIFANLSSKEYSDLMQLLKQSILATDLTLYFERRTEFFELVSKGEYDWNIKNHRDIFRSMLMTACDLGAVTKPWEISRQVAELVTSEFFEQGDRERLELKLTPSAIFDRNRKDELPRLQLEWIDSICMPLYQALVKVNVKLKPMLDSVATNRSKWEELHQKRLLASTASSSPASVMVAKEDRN

Work on `O=C(O)Cc1ccc(Cc2cc(-c3cccc(Cl)c3)nc(C(F)(F)F)c2)cc1` [ZATOLMILAST] yielded a remaining at 0.5 h, 1 µM [1] of 88 to 100%, a remaining at 0.5 h, 1 µM [2] of 88 to 100% and a remaining at 0.5 h, 1 µM [3] of 88 to 100%. For the same molecule, the fraction unbound [4] was 0.002 to 0.005, the fraction unbound [5] was 0.002 to 0.005 and the fraction unbound [6] was 0.002 to 0.005. The inhibition [7] was “Active”, the IC50 (Cytochrome P450 2C19) was 43 µM and the IC50 (Cytochrome P450 2D6) was greater than 100 µM. For the same molecule, the Imax [8] was 90.2%, the Imax [9] was 89% and the “inhibition (INH)” value [10] was “Not Active”. For the same molecule, the half-life [11] was 10 to 12 h, the Cmax [12] was 153 ng/mL and the Activity [13] was “Non-Toxic”. The Activity [14] was “Non-Toxic”, the Activity [15] was “Toxic” and the Activity [16] was “Non-Toxic”. For the same molecule, the Activity (Cynomolgus monkey) was “Non-Toxic”, the “inhibition (INH)” value [17] was “Not Active” and the “inhibition (INH)” value [18] was “Not Active”. For the same molecule, the “inhibition (INH)” value [19] was “Not Active”, the “inhibition (INH)” value [20] was “Not Active” and the “inhibition (INH)” value [21] was “Not Active”. The “inhibition (INH)” value [22] was “Not Active”, the “inhibition (INH)” value [23] was “Not Active” and the “inhibition (INH)” value [24] was “Not Active”. The “inhibition (INH)” value [25] was “Not Active”, the “inhibition (INH)” value [26] was “Not Active” and the “inhibition (INH)” value [27] was “Not Active”.

Source: ChEMBL document CHEMBL4396869, “Design and Synthesis of Selective Phosphodiesterase 4D (PDE4D) Allosteric Inhibitors for the Treatment of Fragile X Syndrome and Other Brain Disorders” (J Med Chem, 2019)
